Drawing on ChEMBL document CHEMBL1133976, “Orally bioavailable, indole-based nonpeptide GnRH receptor antagonists with high potency and functional activity” (Bioorg Med Chem Lett, 2001), this text covers IC50 and bioavailability for 29 molecules.

The target in series [1] is T1, Gonadotropin-releasing hormone receptor (Homo sapiens, UniProt P30968).
T1 sequence (P30968 whole entry): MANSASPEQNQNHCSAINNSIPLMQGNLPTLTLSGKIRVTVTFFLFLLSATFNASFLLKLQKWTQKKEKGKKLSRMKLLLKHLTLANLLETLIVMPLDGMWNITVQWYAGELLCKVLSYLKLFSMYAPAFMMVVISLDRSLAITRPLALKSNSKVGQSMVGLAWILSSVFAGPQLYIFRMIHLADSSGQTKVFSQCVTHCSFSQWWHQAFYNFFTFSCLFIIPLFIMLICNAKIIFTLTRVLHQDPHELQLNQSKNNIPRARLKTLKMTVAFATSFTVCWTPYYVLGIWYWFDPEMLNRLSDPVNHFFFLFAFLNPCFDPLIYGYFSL
Nature of the series: In vitro functional antagonism via inhibition of GnRH-stimulated phosphatidylinositol (PI) hydrolysis in cloned Chinese hamster ovary (CHO) cells stably expressing the human GnRH receptor. The class given is cell-based. The gist of the method:
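Functional antagonism read as inhibition of GnRH-stimulated phosphatidylinositol hydrolysis in cloned CHO cells stably expressing human GnRH receptor; IC50 reported in nM.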

Series [2] addresses T1, Gonadotropin-releasing hormone receptor. Nature of the series: Binding inhibition towards human pituitary gonadotropin-releasing hormone receptor using [125I]buserelin. The gist of the method: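 Competition binding against the agonist radioligand [125I]buserelin at human pituitary GnRH receptor, run in the presence of 0.1% BSA; IC50 reported in nM.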
The nature of series [3]: Oral bioavailability in rat. In kind it is ADME, organism-based. As to conditions: in vivo.
Series [4] is described as follows: Oral bioavailability in dog. The class given is ADME, organism-based, Canis lupus familiaris. The following applies: in vivo.
A short description of series [5]: Oral bioavailability in Rhesus monkey. The class given is ADME, organism-based, Macaca mulatta. The following applies: in vivo.

The term IC50 denotes the point on the concentration scale where inhibition reaches its midpoint. For the molecule `Cc1cc(C)cc(-c2[nH]c3ccc(C(C)(C)C(=O)N4CC5CCC4CC5)cc3c2[C@H](C)CNCCc2ccc(=O)n(C)c2)c1`, the IC50 in series [1] came out at 1.4 nM; in series [2], 0.2 nM.

For the molecule `Cc1cc(C)cc(-c2[nH]c3ccc(C(C)(C)C(=O)N4CCC5(CC4)OCCO5)cc3c2[C@H](C)CNCCCCc2ccncc2)c1`, the IC50 in series [1] turned out to be 66 nM; in series [2], 0.6 nM.

Broadly, the bioavailability is the share of a dose that reaches the circulation, judged against a reference dose that is usually intravenous. Take `Cc1cc(C)cc(-c2[nH]c3ccc(C(C)(C)C(=O)N4CC5CCC4CC5)cc3c2[C@H](C)CNCCCCc2ccncc2)c1`: the bioavailability in series [3] came out at 14%; in series [4], 7%. Also, the IC50 was determined as 2.8 nM in series [1] and 1 nM in series [2].

With `Cc1cc(C)cc(-c2[nH]c3ccc(C(C)(C)C(=O)N4CCN(C(=O)OC(C)(C)C)CC4)cc3c2[C@H](C)CNCCCCc2ccncc2)c1`, the figures for the IC50 in series [1] and in series [2] were 220 nM and 6.1 nM, respectively.

Consider `COCn1cc(CCNC[C@@H](C)c2c(-c3cc(C)cc(C)c3)[nH]c3ccc(C(C)(C)C(=O)N4CC5CCC4CC5)cc23)ccc1=O`, for which the IC50 in series [1] worked out at 3.9 nM; in series [2], 0.4 nM.

With `CCS(=O)(=O)N1CCN(C(=O)C(C)(C)c2ccc3[nH]c(-c4cc(C)cc(C)c4)c([C@H](C)CNCCCCc4ccncc4)c3c2)CC1`, the IC50 in series [1] amounted to 124 nM; in series [2], 4.4 nM.

As for `Cc1cc(C)cc(-c2[nH]c3ccc(C(C)(C)C(=O)N4C5CCCCC5C5CCCCC54)cc3c2[C@H](C)CNCCCCc2ccncc2)c1` (some centres undefined), the IC50 in series [1] came to 31 nM; in series [2] it was 21 nM.

On to `Cc1cc(C)cc(-c2[nH]c3ccc(C(C)(C)C(=O)N4CC5CCC4CC5)cc3c2[C@H](C)CNCCc2cccn(C)c2=O)c1`, for which the IC50 came to 82 nM in series [1] and 5.3 nM in series [2].

For the molecule `Cc1cc(C)cc(-c2[nH]c3ccc(C(C)(C)C(=O)N4CCC(C)(C)CC4)cc3c2[C@H](C)CNCCCCc2ccncc2)c1`, the IC50 in series [1] amounted to 39 nM; in series [2] it was 1.3 nM.

For the molecule `Cc1cc(C)cc(-c2[nH]c3ccc(C(C)(C)C(=O)N4CC5CCC4CC5)cc3c2[C@H](C)CNCCc2ccncc2)c1`, the bioavailability is 21% in series [5], 8% in series [3] and 25% in series [4]. The IC50 turned out to be 7.2 nM in series [1] and 0.6 nM in series [2].

Take `COc1ccc(CCNC[C@@H](C)c2c(-c3cc(C)cc(C)c3)[nH]c3ccc(C(C)(C)C(=O)N4CC5CCC4CC5)cc23)cn1`: the IC50 in series [1] came out at 11 nM; in series [2] it was 1 nM.

With `Cc1cc(C)cc(-c2[nH]c3ccc(C(C)(C)C(=O)N4C[C@H]5CC[C@@H]4C5)cc3c2[C@H](C)CNCCCCc2ccncc2)c1`, the values for the IC50 in series [1] and in series [2] were 4 nM and 1 nM, respectively.

As for `Cc1cc(C)cc(-c2[nH]c3ccc(C(C)(C)C(=O)N4C[C@@H]5CC[C@H]4C5)cc3c2[C@H](C)CNCCCCc2ccncc2)c1`, the figures for the IC50 in series [1] and in series [2] were 8.7 nM and 0.4 nM, respectively.

Consider `Cc1cc(C)cc(-c2[nH]c3ccc(C(C)(C)C(=O)N4CC5CCC(CC5)C4)cc3c2[C@H](C)CNCCCCc2ccncc2)c1`, for which the IC50 in series [1] amounted to 13 nM; in series [2] it was 2.1 nM.

For the molecule `Cc1cc(C)cc(-c2[nH]c3ccc(C(C)(C)C(=O)N(CC(C)C)CC(C)C)cc3c2[C@H](C)CNCCCCc2ccncc2)c1`, the values for the IC50 in series [1] and in series [2] were 14 nM and 5.6 nM, respectively.

Regarding `Cc1cc(C)cc(-c2[nH]c3ccc(C(C)(C)C(=O)N4C[C@H]5CC[C@@H]4C5)cc3c2[C@H](C)CNCCc2ccncc2)c1`, in series [4], the bioavailability worked out at 8.5%. In addition, the IC50 amounted to 1.9 nM in series [1] and 1.2 nM in series [2].

For `Cc1cc(C)cc(-c2[nH]c3ccc(C(C)(C)C(=O)N4C5CCC4CC5)cc3c2[C@H](C)CNCCCCc2ccncc2)c1`, the IC50 in series [1] is 5.7 nM; in series [2], 0.7 nM.

Take `Cc1cc(C)cc(-c2[nH]c3ccc(C(C)(C)C(=O)N4CCC5(CCCC5)CC4)cc3c2[C@H](C)CNCCCCc2ccncc2)c1`: the IC50 in series [1] amounted to 93 nM; in series [2], 2.7 nM.

In series [4], `Cc1cc(C)cc(-c2[nH]c3ccc(C(C)(C)C(=O)N4CC5CCC4CC5)cc3c2[C@H](C)CNCCc2cccnc2)c1` showed a bioavailability of 12%. Also, the IC50 in series [1] turned out to be 2.6 nM; in series [2], 0.6 nM.

Take `Cc1cc(C)cc(-c2[nH]c3ccc(C(C)(C)C(=O)N4C5CCC4CC5)cc3c2CCNCCCCc2ccncc2)c1`: in series [2], the IC50 was found to be 1.4 nM.

For the molecule `Cc1cc(C)cc(-c2[nH]c3ccc(C(C)(C)C(=O)N4C[C@H]5CCCC[C@H]5C4)cc3c2[C@H](C)CNCCCCc2ccncc2)c1`, the IC50 was 66 nM in series [1] and 1.4 nM in series [2].

Regarding `Cc1cc(C)cc(-c2[nH]c3ccc(C(C)(C)C(=O)N4CC5CCC4CC5)cc3c2[C@H](C)CNCCC2CCC(=O)N(C)C2)c1` (some centres undefined), the IC50 is 8.2 nM in series [1] and 0.4 nM in series [2].

As to `Cc1cc(C)cc(-c2[nH]c3ccc(C(C)(C)C(=O)N4C5CCCC4CC5)cc3c2[C@H](C)CNCCCCc2ccncc2)c1`, the IC50 in series [1] came out at 8.8 nM; in series [2], 0.8 nM.

On to `Cc1cc(C)cc(-c2[nH]c3ccc(C(C)(C)C(=O)N4CC5CCC4CC5)cc3c2[C@H](C)CNCCc2cc(C)c(=O)n(C)c2)c1`, for which the bioavailability turned out to be 4% in series [5] and 35% in series [4]. Moreover, the IC50 is 4 nM in series [1] and 0.6 nM in series [2].

For the molecule `Cc1cc(C)cc(-c2[nH]c3ccc(C(C)(C)C(=O)N4CC5CCC4CC5)cc3c2[C@H](C)CNCCc2ccc(O)nc2)c1`, the IC50 in series [1] came to 1 nM; in series [2] it was 0.3 nM.

`Cc1cc(C)cc(-c2[nH]c3ccc(C(C)(C)C(=O)N4CC5(C)CC4CC(C)(C)C5)cc3c2[C@H](C)CNCCCCc2ccncc2)c1` (some centres undefined): the IC50 in series [1] is 6.4 nM; in series [2], 4.8 nM.

Regarding `Cc1cc(C)cc(-c2[nH]c3ccc(C(C)(C)C(=O)N4CC5CCCC4C5)cc3c2[C@H](C)CNCCCCc2ccncc2)c1` (some centres undefined), the results for the IC50 in series [1] and in series [2] were 6.8 nM and 4.8 nM, respectively.

Take `Cc1cc(C)cc(-c2[nH]c3ccc(C(C)(C)C(=O)N4CC(C)(C)C4)cc3c2[C@H](C)CNCCCCc2ccncc2)c1`: the values for the half-maximal inhibitory concentration (IC50) in series [1] and in series [2] were 21 nM and 0.7 nM, respectively.

`Cc1cc(C)cc(-c2[nH]c3ccc(C(C)(C)C(=O)N4C5CCC4CC5)cc3c2[C@H](C)CNCCc2ccncc2)c1`: the bioavailability in series [5] was 6.4%; in series [3] it was 23%; in series [4], 14%. Besides, the IC50 in series [1] was determined as 7 nM; in series [2], 0.8 nM.
